Reference: paper PMC4980077 (The FEBS journal, 2016)
“Also recorded” adds a separate entry of the source.

Experiments:
PKA:AKAP interaction = conditions: through an allosteric effect away from the D/D domain; ref [32]; cited from earlier work
PKG Iα = assay: 32P phosphorylation assay with PKG Iα; format: biochemical; conditions: PKG Iα 20 nM, pH 7.5; n = 3
How it was run: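 Substrate was His-tagged human smAKAP (wild type, or S66D with PKA-Cα) at 10 μM. It was incubated with 20 nM recombinant kinase in 50 mM MOPS pH 7.5 containing 10 mM MgCl2, 200 μM ATP and [32P]ATP. Aliquots were quenched in 30% acetic acid at 0, 5, 10 and 15 min. Results are means ± SD of 3 independent experiments.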

[1] = Circular dichroism of AKB peptides; format: physicochemical; conditions: 0.1 M Tris pH 8.5, Jasco J-810
PKA-RIα = assay: Confocal colocalization with PKA-RIα in HeLa cells; format: cell-based; conditions: transfected, confocal, PKA-RIα-mCherry
PKA-RIβ = assay: Confocal colocalization with PKA-RIβ-mKO2 in HeLa cells; format: cell-based; conditions: transfected, confocal, unstimulated
How it was run: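 HeLa cells co-expressed GFP-tagged smAKAP (wild type, S66E or S66D) with mKO2-tagged PKA-RIα or RIβ. Cells were washed in ice-cold PBS, fixed in ice-cold 4% formaldehyde in PBS, washed twice and imaged by confocal microscopy through a 63× oil objective. Stimulated cells received calyculin A plus 8-CPT-cAMP and were imaged live.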

In the case of `Nc1cc(Cc2ccc(O)c(N)c2)ccc1O` [FMP-API-1], the “inhibition of PKA binding to AKAPs” value (PKA:AKAP interaction) is given as “inhibit the binding of PKA to AKAPs”.

With “His6-smAKAP: recombinant human His-tagged smAKAP (wt), called smAKAP-wt in the phosphorylation assay” the “phosphorylation by PKG Iα compared with PKA” value (PKG Iα) was “only PKA phosphorylated”.

For IVILEYAHRLDQDILCDALQQWAC [AKB-S66D], the “secondary structure by CD” value [1] was “no secondary structure”.

In the case of IVILEYAHRLEQDILCDALQQWAC [AKB-S66E], the “secondary structure by CD” value [1] is reported as “no secondary structure”.

With IVILEYAHRLSQDILCDALQQWAC [AKB-wt] the “α-helix propensity by CD” value [1] was ~ 45%.

With IVILEYAHRLpSQDILCDALQQWAC [AKB-pSer66] the “secondary structure by CD” value [1] was “no secondary structure”.

In the case of “smAKAP-wt-GFP: wild-type smAKAP GFP fusion expressed in transfected cells”, the “colocalization with PKA-RIα” value (PKA-RIα) is reported as “strong colocalization along the plasma membrane” and the “colocalization with PKA-RIβ-mKO2” value (PKA-RIβ) is reported as “strong colocalization along the plasma membrane; also recorded: colocalization at the plasma membrane”.
